Assay [1] deals with T1, Shc SH2 domain protein (UniProt P29353).
T1 sequence: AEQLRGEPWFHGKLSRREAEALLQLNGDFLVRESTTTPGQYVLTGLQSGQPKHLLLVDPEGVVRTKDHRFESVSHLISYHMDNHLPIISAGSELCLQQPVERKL
Nature of the assay: fluorescence polarisation. On the technique in general: In fluorescence polarisation assays a small probe gives low polarisation when free and higher when bound to something large.

For assay [2], the target named is T2, Shc SH2 domain (Homo sapiens, UniProt P29353).
T2 sequence (P29353 488-579 limits assumed): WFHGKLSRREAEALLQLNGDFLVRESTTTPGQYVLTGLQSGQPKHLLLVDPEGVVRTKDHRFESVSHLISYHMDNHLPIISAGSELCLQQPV
Nature of the assay: Steady state. It counts as binding. As to conditions: for Kd ± s.d.: Table 1, FITC-labelled peptides, n.b. = no binding. The gist of the method: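 Direct titration: 5 nM N-terminal fluorescein-labelled peptide in 1× BS with 10% (v/v) DMSO, with Shc protein serially diluted in from a 100 μM starting concentration. Excitation at 485 nm and parallel/perpendicular emission at 535 nm. Kd comes from fitting anisotropy against protein concentration to a single-site quadratic binding model, corrected for the bound/free fluorescence intensity ratio.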

For assay [3], the target named is T2, Shc SH2 domain. Nature of the assay: Fluorescence anisotropy competition assay using peptide 8 as reference peptide. It counts as binding.
For assay [4], the target named is FITC-NH-(CH2)3-CO-L-pY-Q-G-L-S-amide. Nature of the assay: fluorescence polarisation.
For assay [5], the target named is FITC-NH-(CH2)2-CO-L-pY-Q-G-L-S-amide. Nature of the assay: fluorescence polarisation.
In assay [6] the target is FITC-NH-(CH2)2-CO-pY-Q-G-L-S-amide. Nature of the assay: fluorescence polarisation.
Assay [7] deals with FITC-pY-Q-G-L-S-amide. Nature of the assay: fluorescence polarisation.
The target of assay [8] is FITC-NH-(CH2)4-CO-pY-Q-G-L-S-amide. Nature of the assay: fluorescence polarisation.
Assay [9] addresses FITC-NH-(CH2)5-CO-pY-Q-G-L-S-amide. Nature of the assay: fluorescence polarisation.
In assay [10] the target is FITC-NH-(CH2)3-CO-pY-Q-G-L-S-amide. Nature of the assay: fluorescence polarisation.
The target in assay [11] is FITC-NH-(CH2)4-CO-L-pY-Q-G-L-S-amide. Nature of the assay: fluorescence polarisation.
The target in assay [12] is T1, Shc SH2 domain protein. Nature of the assay: fluorescence polarisation. The source holds these as a separate data set.

Like-named read-outs stand apart in the source and are kept apart here. Where a SMILES comes first, the peptide text is derived from it. [ ]: non-standard residue; d: D form. The star is where a group is joined. FITC = O=C1OC2(c3ccc(O)cc3Oc3cc(O)ccc32)c2ccc(NC(=S)*)cc21; pY = N[C@@H](Cc1ccc(OP(=O)(O)O)cc1)C(=O)O; Ahx = NCCCCCC(=O)O Some results are limits rather than exact numbers.

For orientation: IC50 means the concentration that inhibits the measured activity by half. High values mean weaker potency in that assay, low ones greater potency in that assay. One may read the Kd as the equilibrium constant for the complex coming apart. Low values mean tighter binding, high ones weaker binding.

The molecule Ac-pY-Q-G-L-S-amide (peptide) returned an IC50 in assay [1] of 112 µM. As to `CC(C)C[C@H](NC(=O)CNC(=O)[C@H](CCC(N)=O)NC(=O)[C@H](Cc1ccc(OP(=O)(O)O)cc1)NC(=O)[C@H](CC(C)C)NC(=S)Nc1ccc2c(c1)C(=O)OC21c2ccc(O)cc2Oc2cc(O)ccc21)C(=O)N[C@@H](CO)C(N)=O` [compound 3, FITC-L-pY-Q-G-L-S-amide] (HELM PEPTIDE1{[O=C1OC2(c3ccc(O)cc3Oc3cc(O)ccc32)c2ccc(NC(=S)[*:2])cc21].L.[O=C([C@H](Cc1ccc(OP(=O)(O)O)cc1)N[*:1])[*:2]].Q.G.L.S.[am]}$$$$V2.0), in assay [2] (FITC-containing peptides), the Kd entry is listed as “complete loss of binding affinity”. Moreover, the “Kd ± s.d.” value in assay [2] is “n.b. ^b”.

In the case of “FITC-NH-(CH2) -CO-L-pY-Q-G-L-S-amide (LYQGLS; not fully specified; FITC-NH-(CH2)-CO- on the N-terminus; phosphotyrosine at 2; C-terminal amide) [compound 10]”, the “Kd ± s.d.” value in assay [2] is “n.b”. As to “FITC-NH-(CH2)-CO-pY-Q-G-L-S-amide (YQGLS; not fully specified; FITC-NH-(CH2)-CO- on the N-terminus; phosphotyrosine at 1; C-terminal amide) [compound 5]”, in [2], the “Kd ± s.d.” value is given as “n.b”. As for `CC(=O)N[C@@H](Cc1ccc(OP(=O)(O)O)cc1)C(=O)N[C@@H](CCC(N)=O)C(=O)NCC(N)=O` [Ac-pY-Q-G-amide] (HELM PEPTIDE1{[ac].[O=C([C@H](Cc1ccc(OP(=O)(O)O)cc1)N[*:1])[*:2]].Q.G.[am]}$$$$V2.0), the concentration for half-maximal inhibition (IC50) in [3] is over 500 µM.

On to `CC(=O)N[C@@H](Cc1ccc(OP(=O)(O)O)cc1)C(=O)N[C@@H](CCC(N)=O)C(=O)NCC(=O)N[C@@H](CC(C)C)C(=O)N[C@@H](CO)C(N)=O` [Ac-pY-Q-G-L-S-amide] (HELM PEPTIDE1{[ac].[O=C([C@H](Cc1ccc(OP(=O)(O)O)cc1)N[*:1])[*:2]].Q.G.L.S.[am]}$$$$V2.0), for which the IC50 in assay [3] is 112.5 ± 0.7 µM. Besides, in assay [3] (relative to 45 (IC50 = 248 μM)), the “Shc SH2 domain binding affinity relative to parent Gly-containing peptide 45” value is given as “approximate doubling of binding affinity”. In assay [3], `CC(=O)NCCCCC(=O)N[C@@H](Cc1ccc(OP(=O)(O)O)cc1)C(=O)N[C@@H](CCC(N)=O)C(=O)NCC(=O)N[C@@H](CC(C)C)C(=O)N[C@@H](CO)C(N)=O` [compound 15, Ac-NH-(CH2)4-CO-pY-Q-G-L-S-amide] (HELM PEPTIDE1{[ac].[O=C(CCCCN[*:1])[*:2]].[O=C([C@H](Cc1ccc(OP(=O)(O)O)cc1)N[*:1])[*:2]].Q.G.L.S.[am]}$$$$V2.0) yielded an IC50 of 158 ± 10 µM. Consider “Ac-pY-Q-G-L-S-NHR, R = allyl, no N-allyl substitution (peptide 31)”, for which, in [1], the IC50 amounted to 189 µM.

Regarding “Shc SH2 domain protein (from UniProt P29353 480-583) (domain or fragment)”, the Kd turned out to be 8.6 µM in assay [4]; 7.6 µM in assay [5]; 1.09 µM in assay [6]; 12.4 µM in assay [7]; 0.35 µM in [8]; 4.7 µM in assay [9]. Also, the dissociation constant (Kd) came out at 7.2 µM in assay [10] and 8.9 µM in [11].

For `CC(C)C[C@H](NC(=O)CNC(=O)[C@H](CCC(N)=O)NC(=O)[C@H](Cc1ccc(OP(=O)(O)O)cc1)NC(=O)[C@H](CC(C)C)NC(=O)CCCCCNC(=S)Nc1ccc2c(c1)C(=O)OC21c2ccc(O)cc2Oc2cc(O)ccc21)C(=O)N[C@@H](CO)C(N)=O` [compound 14, FITC-NH-(CH2)5-CO-L-pY-Q-G-L-S-amide] ({FITC-Ahx}-L[pY]QGLS-NH2), the “Kd ± s.d.” value in [2] is on record as “n.b”. As for “Ac-pY-Q-G-L-S-NHR, R = homoallyl, no N-allyl substitution (peptide 35)”, the IC50 in assay [1] worked out at 165 µM.

B1: Ac-pY-Q-G-L-amide (peptide)
peptide: YQGL
HELM: PEPTIDE1{[ac].[O=C([C@H](Cc1ccc(OP(=O)(O)O)cc1)N[*:1])[*:2]].Q.G.L.[am]}$$$$V2.0
SMILES: CC(=O)N[C@@H](Cc1ccc(OP(=O)(O)O)cc1)C(=O)N[C@@H](CCC(N)=O)C(=O)NCC(=O)N[C@@H](CC(C)C)C(N)=O
The molecule B1 had an IC50 in assay [12] of 248 µM.

B2: Ac-pY-Q-G-L-NHR, R = allyl, no N-allyl substitution (peptide 38) (peptide)
peptide: Ac-[pY]QGL-{NH‑allyl}
B2 had an IC50 in assay [12] of 91 µM.

(Values after paper PMC2669314 (Journal of medicinal chemistry, 2009).)
